Values after ≈ are worked out from the molar mass of the structure shown. Active and inactive are the calls of the source. No cut-off for these calls is given here.
Legend:
Plasmodium falciparum [1] = test: Antimalarial activity against Plasmodium falciparum 3D7 incubated for 72 hrs by LDH assay; format: functional, organism-based; details: 3D7, 72 h
Outline: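 Asexual blood-stage P. falciparum 3D7 parasites were cultured with compound for 72 h, and viability was read by lactate dehydrogenase (LDH) activity.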

HepG2 = test: Cytotoxicity against human HePG2 cells assessed as growth inhibition after 48 hrs by Cell Titer-Glo assay; format: cell-based; details: HepG2, 48 h
[2] = Solubility of compound in PBS at pH 6.5 by nephelometric analysis; format: physicochemical
Plasmodium falciparum [3] = test: Antimalarial activity against Plasmodium falciparum NF54 late stage ([…]) expressing Pfs16-LUC-GFP assessed as growth inhibition at 20 uM by high content imaging assay relative to control; format: functional; details: read-out: GI
Plasmodium falciparum [4] = test: Antimalarial activity against Plasmodium falciparum NF54 early stage (1 to 3) expressing Pfs16-LUC-GFP assessed as growth inhibition at 20 uM by high content imaging assay relative to control; format: functional; details: read-out: GI
Plasmodium falciparum [5] = test: Antimalarial activity against Plasmodium falciparum NF54 late stage ([…]) expressing Pfs16-LUC-GFP assessed as growth inhibition by high content imaging assay; format: functional, organism-based
Plasmodium falciparum [6] = test: Antimalarial activity against schizonts stage of Plasmodium falciparum D10 expressing PEXEL-Nluc infected in human RBC assessed as reduction in invasion at 5 times of EC90 concentration preincubated for 30 mins followed by compound wash out and measured after 24 hrs by luminometric method; format: functional, organism-based
Plasmodium falciparum [7] = test: Antimalarial activity against Plasmodium falciparum NF54 early stage (1 to 3) expressing Pfs16-LUC-GFP assessed as growth inhibition by high content imaging assay; format: functional, organism-based
Plasmodium falciparum [8] = test: Antimalarial activity against asexual blood stage of Mefloquine-resistant Plasmodium falciparum W2mef assessed as reduction in cell viability after 72 hrs by EtBr staining based flow cytometric analysis; format: functional, organism-based
Plasmodium falciparum [9] = test: Antimalarial activity against asexual blood stage of chloroquine-resistant Plasmodium falciparum Dd2 assessed as reduction in cell viability after 72 hrs by EtBr staining based flow cytometric analysis; format: functional, organism-based; details: Dd2, 72 h
Plasmodium knowlesi = test: Antimalarial activity against asexual blood stage of Plasmodium knowlesi YHI assessed as reduction in cell viability after 48 hrs by EtBr staining based flow cytometric analysis; format: functional, organism-based
Plasmodium falciparum [10] = test: Antimalarial activity against asexual blood stage of chloroquine-resistant Plasmodium falciparum 7G8 assessed as reduction in cell viability after 72 hrs by EtBr staining based flow cytometric analysis; format: functional, organism-based; details: 7G8, 72 h
Plasmodium falciparum [11] = test: Antimalarial activity against asexual blood stage of artemisinin-resistant Plasmodium falciparum Cam3.12539T cambodian isolate assessed as reduction in cell viability after 72 hrs by EtBr staining based flow cytometric analysis; format: functional, organism-based; details: Cam3.12539T cambodian isolat
Plasmodium falciparum [12] = test: Antimalarial activity against schizonts stage of Plasmodium falciparum D10 expressing GFP infected in human RBC assessed as reduction in ring stage formation at 4 times of EC90 concentration after 6 hrs by flow cytometric analysis; format: functional, organism-based
Plasmodium falciparum [13] = test: Antimalarial activity against asexual blood stage of Plasmodium falciparum 3D7 assessed as reduction in cell viability after 72 hrs by EtBr staining based flow cytometric analysis; format: functional, organism-based; details: 3D7, 72 h
Plasmodium falciparum [14] = test: Antimalarial activity against schizonts stage of Plasmodium falciparum D10 expressing GFP infected in human RBC assessed as reduction in merozoites invade to RBC at 4 times of EC90 concentration after 6 hrs by flow cytometric analysis; format: functional, organism-based

| EC50 (Plasmodium falciparum [1]) | Compound | EC50 (HepG2) | other results |
| --- | --- | --- | --- |
| 4.4 µM | CC(C(=O)N1CCOCC1)N1CCN(S(=O)(=O)c2ccc(C(C)(C)C)cc2)CC1 (stereo unspecified) | > 40 µM |  |
| 4.3 µM | CC(C(=O)N1CCC(C)(C)CC1)N1CCN(S(=O)(=O)c2ccc(C(C)(C)C)cc2)CC1 (stereo unspecified) | > 40 µM |  |
| 0.65 µM | CC(C(=O)N1CCCCCC1)N1CCN(S(=O)(=O)c2ccc(C(C)(C)C)cc2)CC1 (stereo unspecified) | > 40 µM |  |
| 1.6 µM | CC(C(=O)N1CCCC1)N1CCN(S(=O)(=O)c2ccc(C(C)(C)C)cc2)C(C)(C)C1 (stereo unspecified) | > 40 µM |  |
| 0.3 µM | CC(C(=O)N1CCC2(CC1)CC2)N1CCN(S(=O)(=O)c2ccc(C(C)(C)C)cc2)CC1 (stereo unspecified) | > 40 µM |  |
| 0.93 µM | CC(C(=O)N1CCc2ccccc21)N1CCN(S(=O)(=O)c2ccc(C(C)(C)C)cc2)CC1 (stereo unspecified) | > 40 µM |  |
| 1 µM | CC(C(=O)N1Cc2ccccc2C1)N1CCN(S(=O)(=O)c2ccc(C(C)(C)C)cc2)CC1 (stereo unspecified) | > 40 µM |  |
| 0.81 µM | CC(C(=O)N1C[C@H]2CCC[C@H]2C1)N1CCN(S(=O)(=O)c2ccc(C(C)(C)C)cc2)CC1 (stereo partly specified) | > 40 µM |  |
| 0.92 µM | CC(C(=O)N1C2CCCC1CC2)N1CCN(S(=O)(=O)c2ccc(C(C)(C)C)cc2)CC1 (stereo unspecified) | > 40 µM |  |
| 8.4 µM | CC(C(=O)N1CCCC1)N1CCN(S(=O)(=O)c2cccc(C(C)(C)C)c2)CC1 (stereo unspecified) | > 40 µM |  |
| 1.9 µM | CC(C(=O)N1CCCc2ccccc21)N1CCN(S(=O)(=O)c2ccc(C(C)(C)C)cc2)CC1 (stereo unspecified) | > 40 µM |  |
| 1.3 µM | CC1CCN(C(=O)C(C)N2CCN(S(=O)(=O)c3ccc(C(C)(C)C)cc3)CC2)CC1 (stereo unspecified) | > 40 µM |  |
| > 10 µM | CC(C)c1ccc(S(=O)(=O)N2CCN(C(C)C(=O)N3CCCC3)CC2)cc1 (stereo unspecified) | > 40 µM |  |
| 1.9 µM | CC(C(=O)N1CCc2cccnc2C1)N1CCN(S(=O)(=O)c2ccc(C(C)(C)C)cc2)CC1 (stereo unspecified) | > 40 µM |  |
| 1.9 µM | CCC(C(=O)N1CCCC1)N1CCN(S(=O)(=O)c2ccc(C(C)(C)C)cc2)CC1 (stereo unspecified) | > 40 µM |  |
| 0.3 µM | C[C@@H](C(=O)N1CCCC1)N1CCN(S(=O)(=O)c2ccc(C(C)(C)C)cc2)CC1 | > 40 µM | solubility kinetic [2]: 25 µM (≈ 10.2 µg/mL) |
| 2.6 µM | CC(C(=O)N1CCc2ncccc2C1)N1CCN(S(=O)(=O)c2ccc(C(C)(C)C)cc2)CC1 (stereo unspecified) | > 40 µM |  |
| 1.8 µM | CCN(CC)C(=O)C(C)N1CCN(S(=O)(=O)c2ccc(C(C)(C)C)cc2)CC1 (stereo unspecified) | > 40 µM |  |
| 6.3 µM | CC(C(=O)N1CCCC1)N1CCCN(S(=O)(=O)c2ccc(C(C)(C)C)cc2)CC1 (stereo unspecified) | > 40 µM |  |

| Compound | EC50 (Plasmodium falciparum [1]) | EC50 (HepG2) | other results |
| --- | --- | --- | --- |
| C[C@H](C(=O)N1CCCCC1)N1CCN(S(=O)(=O)c2ccc(C(C)(C)C)cc2)CC1 | 6.9 µM | > 40 µM |  |
| C[C@@H](C(=O)N1CCc2ccccc2C1(C)C)N1CCN(S(=O)(=O)c2ccc(C(C)(C)C)cc2)CC1 | 0.11 µM | 26 µM | inhibition of growth at 20 µM (Plasmodium falciparum [3]): 59%; inhibition of growth at 20 µM (Plasmodium falciparum [4]): 79%; EC50 (Plasmodium falciparum [5]): > 10 µM; Activity (Plasmodium falciparum [6]): Active; EC50 (Plasmodium falciparum [7]): > 10 µM; EC50 (Plasmodium falciparum [8]): 0.04 µM; EC50 (Plasmodium falciparum [9]): 0.06 µM; EC50 (Plasmodium knowlesi): 0.09 µM; EC50 (Plasmodium falciparum [10]): 0.03 µM; EC50 (Plasmodium falciparum [11]): 0.02 µM; Activity (Plasmodium falciparum [12]): Active; EC50 (Plasmodium falciparum [13]): 0.01 µM; Activity (Plasmodium falciparum [14]): Active |
